Results: PubChem BioAssay
Calls of active or inactive are those of the source.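 How the source made its calls, unless noted: active means GFP response above 150% of the DMSO level; inconclusive means fewer than 70 events counted for a yeast strain; inactive means the rest.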

Assays:
[1] = RPL19A-GFP modulators, yeast TOR pathway, confirmation, cell-based, S. cerevisiae, flow cytometry, cherry picks, mother/daughter gates (AID 2270;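 active means GFP response below 50% of the DMSO control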); conditions: S. cerevisiae RPL19A-GFP strain, 3 h, at 10 µM, stronger effect = lower value, 100 = same GFP as DMSO wells
[2] = LAP4-GFP expression modulators in yeast, confirmation, cell-based, cherry picks, flow cytometry, mother/daughter gates (AID 2271;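 active means GFP response above 150% of the DMSO control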;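 further: ratio of sample to DMSO plate mean so 100% equals DMSO level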); conditions: S. cerevisiae LAP4-GFP strain, 3 h, at 10 µM, stronger effect = higher value, 100 means same as DMSO control
Procedure, shortened: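 Material: Alexa Fluor 633-labelled Saccharomyces cerevisiae GFP-fusion strain, single-plex | Amount: Yeast cells seeded at OD600 of 0.2 | Buffer or medium: SC growth medium | Schedule: 3 h exposure, 30 °C | Measured by: HT flow cytometry, GFP fluorescence channel | Evaluation: % GFP response vs DMSO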

[3] = modulators of MEP2-GFP levels in yeast, confirmation, S. cerevisiae, flow cytometry GFP, cherry picks (AID 2272;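 active means GFP response above 150% of the DMSO control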;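 further: ratio of well signal to plate DMSO mean so 100% equals DMSO level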); conditions: S. cerevisiae MEP2-GFP strain, 3 h, at 10 µM, stronger effect = higher value
[4] = AGP1-GFP expression modulators, hit retest, confirmation, cell-based, flow cytometry, S. cerevisiae, cherry picks (AID 2273);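 further: median GFP channel fluorescence over the whole cell population gate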; conditions: S. cerevisiae AGP1-GFP strain, 3 h, at 10 µM
[5] = modulators of CIT2-GFP expression in yeast, confirmation, S. cerevisiae, GFP fusion, cherry picks, mother/daughter gates (AID 2274); conditions: S. cerevisiae CIT2-GFP strain, flow cytometry, 3 h, at 10 µM, stronger effect = higher value
[6] = measured here: daughter cell gate
[7] = measured here: mother cell gate
[8] = measured here: daughter cell gate response
[9] = measured here: mother cell gate response

Row | SMILES | GFP response vs DMSO [1] | GFP response vs DMSO [1, 6] [%] | GFP response vs DMSO [1, 7] [%] | GFP response relative to DMSO [2] | GFP response relative to DMSO [2, 8] [%] | GFP response relative to DMSO [2, 9] [%] | GFP response vs DMSO [3] | GFP response, % of DMSO [4] | GFP response, % of DMSO [5] | GFP response, % of DMSO [5, 6] [%] | GFP response, % of DMSO [5, 7] [%]
1 | COC(=O)c1ccc(Cn2cc(/C=C\[N+](=O)[O-])c3ccccc32)o1 | 103% (inactive) | 104 | 102 | 122% (inactive) | 115 | 127 | 106% (inactive) | 98.2% (inactive) | 96.4% (inactive) | 100 | 92.1
2 | Cc1cc(N2CCCCC2)n2ncc(-c3ccccc3)c2n1 | 97.6% (inactive) | 97.3 | 98.4 | 102% (inactive) | 106 | 102 | 95.7% (inactive) | 95.2% (inactive) | 104% (inactive) | 103 | 103
3 | O=S(=O)(c1ccccc1)c1ncc(C(F)(F)F)cc1O | 96.5% (inactive) | 98.4 | 94.8 | 97.7% (inactive) | 97.5 | 99.5 | 110% (inactive) | 104% (inactive) | 101% (inactive) | 99.3 | 102
4 | COc1ccc(-c2cc(C(F)(F)F)nc(N3CCOCC3)n2)cc1OC | 100% (inactive) | 100 | 98.4 | 101% (inactive) | 101 | 102 | 126% (inactive) | 99.5% (inactive) | 110% (inactive) | 114 | 109
5 | Clc1ccc(C2=NNC(=NCc3ccccc3)SC2)cc1 | 95.6% (inactive) | 94.6 | 86.8 | 97.9% (inactive) | 97.6 | 98.3 | 98.3% (inactive) | 93.9% (inactive) | 99.7% (inactive) | 101 | 98.5
6 | CCOc1cc(/C=C2\N=C(C)OC2=O)cc(Cl)c1OCC(=O)OC | 105% (inactive) | 106 | 101 | 122% (inactive) | 120 | 125 | 101% (inactive) | 92.4% (inactive) | 93% (inactive) | 95.6 | 90.7
7 | COC(=O)c1cccc(-n2c(CCC(=O)O)ccc2-c2cccs2)c1 | 99.2% (inactive) | 98.9 | 100 | 104% (inactive) | 103 | 103 | 98.8% (inactive) | 103% (inactive) | 97.2% (inactive) | 96.8 | 97.7
8 | Cc1cc(N2CCN(C(=O)c3ccco3)CC2)n2ncc(-c3ccccc3)c2n1 | 108% (inactive) | 90.8 | 101 | 108% (inactive) | 96 | 105 | 116% (inactive) | 106% (inactive) | 118% (inactive) | 95.8 | 107
9 | CCOc1ccc(Nc2nc(N(C)c3ccccc3)nc(N)c2[N+](=O)[O-])cc1 | 92.1% (inactive) | 94.7 | 91.7 | 96.5% (inactive) | 95 | 95.6 | 106% (inactive) | 113% (inactive) | 104% (inactive) | 104 | 106
10 | COc1cccc(-c2nnc(NC(=O)c3ccc(S(=O)(=O)N4CCOCC4)cc3)o2)c1 | 97.6% (inactive) | 97.8 | 96.5 | 97.7% (inactive) | 99 | 97.4 | 101% (inactive) | 100% (inactive) | 100% (inactive) | 99.3 | 100
11 | COc1ccc(NC(=O)CCN2CCN(S(=O)(=O)c3cc(Cl)ccc3OC)CC2)cc1 | 99% (inactive) | 97.8 | 94.3 | 99.8% (inactive) | 98.2 | 96.2 | 101% (inactive) | 105% (inactive) | 102% (inactive) | 100 | 102
12 | C=CCNC(=O)/C(C#N)=C/c1c(N2CC(C)OC(C)C2)nc2ccccn2c1=O (centres undefined) | 98.8% (inactive) | 99.5 | 98.4 | 102% (inactive) | 100 | 105 | 102% (inactive) | 100% (inactive) | 96.5% (inactive) | 98.1 | 94.4
13 | COc1cc(/C=C/C(=O)c2c(O)ccc3c(C)cc(=O)oc23)ccc1O | 95% (inactive) | 94.4 | 95.8 | 124% (inactive) | 120 | 130 | 98.3% (inactive) | 92.5% (inactive) | 96.9% (inactive) | 101 | 93.8
14 | CCn1c2ccccc2c2cc(/C=N/n3cn[nH]c3=S)ccc21 | 93.6% (inactive) | 91.6 | 93.3 | 139% (inactive) | 128 | 141 | 97.2% (inactive) | 94.3% (inactive) | 87.5% (inactive) | 86.9 | 84.8
15 | COc1ccc(CNC(=O)c2nc(S(=O)(=O)Cc3ccccc3)ncc2Cl)cc1 | 102% (inactive) | 104 | 101 | 107% (inactive) | 107 | 108 | 116% (inactive) | 103% (inactive) | 106% (inactive) | 106 | 105
16 | NC(=O)c1ccccc1-c1nc(-c2ccccc2)no1 | 97.6% (inactive) | 96.1 | 96.7 | 101% (inactive) | 97.5 | 102 | 109% (inactive) | 102% (inactive) | 105% (inactive) | 101 | 104
17 | O=C(O)CCc1ccc(-c2ccc(Cl)cc2)o1 | 99% (inactive) | 91.7 | 97.2 | 138% (inactive) | 128 | 140 | 99% (inactive) | 85.4% (inactive) | 94.4% (inactive) | 88.4 | 94.4

Row | SMILES | GFP response vs DMSO [1] | GFP response vs DMSO [1, 6] [%] | GFP response vs DMSO [1, 7] [%] | GFP response relative to DMSO [2] | GFP response relative to DMSO [2, 8] [%] | GFP response relative to DMSO [2, 9] [%] | GFP response vs DMSO [3] | GFP response, % of DMSO [4] | GFP response, % of DMSO [5] | GFP response, % of DMSO [5, 6] [%] | GFP response, % of DMSO [5, 7] [%]
18 | Fc1ccc(/C=N/Nc2nc(-c3cccnc3)nc3ccccc23)cc1 | 94.5% (inactive) | 92.5 | 95 | 107% (inactive) | 105 | 111 | 102% (inactive) | 94.6% (inactive) | 93.9% (inactive) | 96.5 | 91.2
19 | Cc1cc(=O)n(-c2ccc3ccccc3n2)[nH]1 | 106% (inactive) | 109 | 103 | 115% (inactive) | 120 | 116 | 102% (inactive) | 99.6% (inactive) | 112% (inactive) | 114 | 107
20 | CC(Oc1cccc(Cl)c1)C(=O)Nc1nc(-c2ccccn2)cs1 (centres undefined) | 105% (inactive) | 97 | 103 | 161% (active) | 140 | 167 | 104% (inactive) | 90.8% (inactive) | 86.1% (inactive) | 93.2 | 81.6
21 | CCc1cccc2sc(N3CCN(C(=O)c4ccc([N+](=O)[O-])o4)CC3)nc12 | 82.5% (inactive) | 85.9 | 70.2 | 251% (active) | 125 | 222 | 172% (inactive) | 108% (inactive) | 108% (inactive) | 99.3 | 102
22 | CCCN1CCc2c(sc(NC(=S)NC(=O)c3ccccc3)c2C#N)C1 | 100% (inactive) | 99.6 | 97.8 | 116% (inactive) | 107 | 120 | 187% (active) | 102% (inactive) | 106% (inactive) | 99.2 | 108
23 | Cc1cccc(C)c1NC(=O)c1nc(S(=O)(=O)Cc2ccccc2)ncc1Cl | 97.1% (inactive) | 96.4 | 95.8 | 102% (inactive) | 101 | 101 | 101% (inactive) | 102% (inactive) | 94.4% (inactive) | 92.3 | 93.8
24 | O=C(Nc1cccc(Cl)c1N1CCCC1)c1ccc([N+](=O)[O-])o1 | 99.2% (inactive) | 96.4 | 95.8 | 99.2% (inactive) | 92.8 | 96.1 | 100% (inactive) | 97.6% (inactive) | 99.7% (inactive) | 99.1 | 91.4
25 | O=[N+]([O-])c1ccc(Sc2ccc(Cl)c(Cl)c2)nc1 | 97.1% (inactive) | 96.1 | 96.9 | 98.9% (inactive) | 102 | 100 | 103% (inactive) | 101% (inactive) | 98.6% (inactive) | 99.3 | 99.3
26 | CCOc1cc(-c2nc3cc(C)ccn3c2NCC2CCCO2)ccc1O (centres undefined) | 103% (inactive) | 105 | 101 | 88.2% (inactive) | 91.3 | 87.3 | 103% (inactive) | 97.9% (inactive) | 104% (inactive) | 108 | 104
27 | Cc1cccn2c(=O)c(/C=C(\C#N)C(=O)NC3CCS(=O)(=O)C3)c(N3CCC(C(N)=O)CC3)nc12 (centres undefined) | 101% (inactive) | 98.6 | 102 | 98.2% (inactive) | 97.5 | 98.4 | 99% (inactive) | 89.7% (inactive) | 97.3% (inactive) | 97.4 | 96.8
28 | Cc1cc(C)c2sc(NC(=O)C3=COCCO3)nc2c1 | 95.8% (inactive) | 95.5 | 97.9 | 94.2% (inactive) | 95 | 96.5 | 99.5% (inactive) | 92.5% (inactive) | 102% (inactive) | 104 | 101
29 | Cc1cccc(NC(=O)CC2SC(=O)N(c3ccccc3)C2=O)c1 (centres undefined) | 96.6% (inactive) | 99.4 | 93 | 126% (inactive) | 128 | 126 | 109% (inactive) | 93.9% (inactive) | 104% (inactive) | 106 | 97.3
30 | COc1ccc(N2CCN(C(=O)c3ccc(OCC4CCCO4)cc3)CC2)cc1 (centres undefined) | 99.2% (inactive) | 98.8 | 98.3 | 99.5% (inactive) | 101 | 98.4 | 99% (inactive) | 99.8% (inactive) | 100% (inactive) | 101 | 99.3
31 | CCN1/C(=C/c2ccc3cc(C)ccc3[n+]2CC)Sc2ccc3sccc3c21 | 96.7% (inactive) | 74.3 | 92.3 | 316% (active) | 155 | 287 | 244% (active) | 118% (inactive) | 132% (inactive) | 110 | 133
32 | O=[N+]([O-])c1cc(Cl)ccc1Sc1ccccn1 | 104% (inactive) | 102 | 103 | 98.2% (inactive) | 95.9 | 98.4 | 112% (inactive) | 99% (inactive) | 95.9% (inactive) | 95.6 | 93.2
33 | Nc1ccccc1NC(=O)c1ccccc1 | 101% (inactive) | 103 | 99.8 | 98.9% (inactive) | 96 | 99.5 | 106% (inactive) | 98.4% (inactive) | 101% (inactive) | 103 | 103
34 | O=C1C(=O)c2ccc(-c3ccccc3)cc2-c2ccccc21 | 102% (inactive) | 104 | 102 | 117% (inactive) | 110 | 124 | 115% (inactive) | 90.4% (inactive) | 107% (inactive) | 106 | 102
